In ChEMBL document CHEMBL4024713, “Novel aryl piperazines for alleviation of 'andropause' associated prostatic disorders and depression” (Eur J Med Chem, 2017):
pEC50: −log10 of the molar value. Calls of active or inactive are those of the source. The rule behind the calls is not given here.

Assays:
Hypothalamus [1] = test: Volume of distribution at steady state in Sprague-Dawley rat hypothalamus at 10 mg/kg, po administered as single dose by LC-MS/MS analysis; assay type: ADME, organism-based; settings: in vivo
Procedure, shortened: (§1)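 Male Sprague Dawley rats (250 ± 25 g), fasted overnight (12-16 h), n = 3 per time point; single 10 mg/kg dose orally by feeding needle, or iv from DMSO solution. Serum, prostate and hypothalamus collected up to 48 h post oral dose; hypothalamus from three rats pooled. LC-MS/MS (MRM, phenacetin internal standard), linear 5-400 ng/mL; noncompartmental and compartmental analysis.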

Hypothalamus [2] = test: AUClast in Sprague-Dawley rat hypothalamus at 10 mg/kg, po administered as single dose by LC-MS/MS analysis; assay type: ADME, organism-based; settings: in vivo; procedure, shortened: as §1
[3] = Ratio of drug level in hypothalamus to serum in Sprague-Dawley rat at 10 mg/kg, po administered as single dose by LC-MS/MS analysis; assay type: ADME, organism-based; procedure, shortened: as §1
Rattus norvegicus = test: Anti-androgenic activity in citral-induced prostatic hyperplasia Sprague-Dawley rat model assessed as prostate weight at 10 mg/kg, po administered once daily coadministered with citral for 21 days measured 24 hrs last post dose (reference value: 100%); assay type: functional
Procedure, shortened: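 Adult male Sprague-Dawley rats (250-280 g, n = 5), citral 100 mg/kg orally once daily for 28 days. From day 8, compound or flutamide at 10 mg/kg orally once daily for the remaining 21 days. Prostate weight is expressed relative to the citral group (100%). Prostates fixed in 10% formalin; 5 μ sections stained with H&E, examined by light microscopy.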

LNCaP = test: Cytotoxicity against human LNCAP cells after 24 hrs by MTT assay; assay type: functional, cell-based
[4] = Volume of distribution at steady state in Sprague-Dawley rat prostate at 10 mg/kg, po administered as single dose by LC-MS/MS analysis; assay type: ADME, organism-based, Prostate gland; settings: in vivo; procedure, shortened: as §1
[5] = AUClast in Sprague-Dawley rat serum at 10 mg/kg, po administered as single dose by LC-MS/MS analysis; assay type: ADME, organism-based; parameters: dose 10 mg/kg, route oral, time 0 - last; procedure, shortened: as §1
Mus musculus [6] = test: Toxicity in Swiss albino mouse assessed as latency time to fall at 20 mg/kg, po measured at 1 hr interval for 4 hrs by rotarod test; assay type: organism-based; settings: in vivo
Procedure, shortened: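 Mice trained on the rotarod (5 to 10 rpm), 2 min trials, 3 per day for two days. On day 3, tested before oral dosing and at 1, 2, 3 and 4 h after, recording latency to fall.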

Hypothalamus [7] = test: Clearance in Sprague-Dawley rat hypothalamus at 10 mg/kg, po administered as single dose by LC-MS/MS analysis; assay type: ADME, organism-based; settings: in vivo; procedure, shortened: as §1
Mus musculus [8] = test: Anti-depressant like activity in Swiss albino mouse assessed as reduction in immobility time at 20 mg/kg, po measured for 5 mins by tail suspension test; assay type: functional, organism-based
Procedure, shortened: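 Male Swiss albino mice dosed orally in 1% gum acacia; imipramine as standard. Each mouse suspended by the tail with tape to a horizontal bar 60 cm above the table. Immobility (no limb or body movement other than respiration) recorded for 5 min after 1 min acclimatization; N = 5.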

[9] = biological target: T1, Androgen receptor (Homo sapiens) (UniProt P10275); test: Antagonist activity at AR (unknown origin) expressed in African green monkey COS7 cells at 7.5 uM after 24 hrs by dual luciferase reporter gene assay; assay type: cell-based
T1 sequence (whole entry): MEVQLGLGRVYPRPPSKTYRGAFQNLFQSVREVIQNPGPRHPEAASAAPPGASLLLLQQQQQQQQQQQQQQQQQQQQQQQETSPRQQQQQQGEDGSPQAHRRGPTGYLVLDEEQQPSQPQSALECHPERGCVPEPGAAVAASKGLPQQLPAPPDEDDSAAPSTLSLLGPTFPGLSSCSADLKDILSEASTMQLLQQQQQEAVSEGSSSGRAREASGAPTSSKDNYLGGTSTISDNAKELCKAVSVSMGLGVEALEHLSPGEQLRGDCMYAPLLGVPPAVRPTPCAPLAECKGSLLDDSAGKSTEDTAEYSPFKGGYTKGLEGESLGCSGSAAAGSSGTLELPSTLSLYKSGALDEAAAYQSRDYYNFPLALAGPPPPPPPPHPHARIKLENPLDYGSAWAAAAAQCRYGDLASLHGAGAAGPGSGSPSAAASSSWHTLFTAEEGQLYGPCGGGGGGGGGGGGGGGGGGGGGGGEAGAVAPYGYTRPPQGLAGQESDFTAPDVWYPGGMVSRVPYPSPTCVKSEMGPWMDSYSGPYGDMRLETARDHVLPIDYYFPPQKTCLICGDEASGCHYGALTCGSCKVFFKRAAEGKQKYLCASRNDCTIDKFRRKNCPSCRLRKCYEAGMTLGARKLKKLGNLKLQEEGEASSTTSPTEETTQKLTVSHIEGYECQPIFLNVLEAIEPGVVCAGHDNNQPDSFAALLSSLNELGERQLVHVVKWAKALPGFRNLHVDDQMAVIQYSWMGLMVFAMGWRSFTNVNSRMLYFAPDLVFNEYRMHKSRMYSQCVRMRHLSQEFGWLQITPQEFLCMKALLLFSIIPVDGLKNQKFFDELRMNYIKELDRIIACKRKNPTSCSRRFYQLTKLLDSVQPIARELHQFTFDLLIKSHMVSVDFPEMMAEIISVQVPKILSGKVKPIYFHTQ
Procedure, shortened: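 Cos7 cells (AR-negative) transiently transfected for 8 h with pARE-E1B-LUC reporter plus pCR3.1.AR expression vector. Then in complete medium, treated with compound at 7.5 μM for 24 h; bicalutamide 3 μM as positive control. Luciferase normalized to pRL-SV40 internal control, expressed as RLU relative to control = 100%.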

Serum = test: Volume of distribution at steady state in Sprague-Dawley rat serum at 10 mg/kg, po administered as single dose by LC-MS/MS analysis; assay type: ADME, organism-based; settings: in vivo; procedure, shortened: as §1
[10] = Ratio of drug level in prostate to serum in Sprague-Dawley rat at 10 mg/kg, po administered as single dose by LC-MS/MS analysis; assay type: ADME, organism-based; procedure, shortened: as §1
[11] = Tmax in Sprague-Dawley rat prostate at 10 mg/kg, po administered as single dose by LC-MS/MS analysis; assay type: ADME, organism-based, Prostate gland; procedure, shortened: as §1
[12] = Half life in Sprague-Dawley rat serum at 10 mg/kg, iv administered as single dose by LC-MS/MS analysis; assay type: ADME, organism-based; procedure, shortened: as §1
[13] = Half life in Sprague-Dawley rat serum at 10 mg/kg, po administered as single dose by LC-MS/MS analysis; assay type: ADME, organism-based; procedure, shortened: as §1
[14] = Cmax in Sprague-Dawley rat hypothalamus at 10 mg/kg, po administered as single dose by LC-MS/MS analysis; assay type: ADME, organism-based; parameters: dose 10 mg/kg, route oral; procedure, shortened: as §1
[15] = Clearance in Sprague-Dawley rat serum at 10 mg/kg, iv administered as single dose by LC-MS/MS analysis; assay type: ADME, organism-based; procedure, shortened: as §1
[16] = Half life in Sprague-Dawley rat prostate at 10 mg/kg, po administered as single dose by LC-MS/MS analysis; assay type: ADME, organism-based, Prostate gland; procedure, shortened: as §1
[17] = Volume of distribution at steady state in Sprague-Dawley rat serum at 10 mg/kg, iv administered as single dose by LC-MS/MS analysis; assay type: ADME, organism-based; settings: read-out: Vdss; procedure, shortened: as §1

c1ccc(N2CCN(CCCN3CCN(c4ccccn4)CC3)CC2)nc1
Vdss (Hypothalamus [1]): 6.6 g/kg
AUClast (Hypothalamus [2]): 4.2 µg·h/g
Kp [3]: 4.6
Activity (Rattus norvegicus): 53.8%
pEC50 (LNCaP): 4.81
Vdss [4]: 3.6 g/kg
AUC(0-t) [5]: 900 ng·h/mL
Time (Mus musculus [6]): 120 s
CL (Hypothalamus [7]): 0.8 g/h/kg
Activity (Mus musculus [8]): Active
Activity [9]: Active
Vdss (Serum): 23.7 L/kg
Kp [10]: 11.8
Tmax [11]: 4 h
half-life [12]: 5.2 h
half-life [13]: 5.4 h
Cmax [14]: 461 ng/g
clearance [15]: 68.3 mL/min/kg
half-life [16]: 155 h
Vd [17]: 28.3 L/kg
